Each structure is given as a SMILES string. Active and inactive are the calls of the source. No cut-off for these calls is given here.

The subject of one assay is Blood. Nature of the assay: Antiinflammatory activity in human whole blood assessed as inhibition of LPS-induced TNFalpha production at 10 uM treated for 30 mins followed by 5 hrs LPS challenge by ELISA-based WBCCS assay. It counts as functional. In outline: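 Human whole blood cells exposed to compound 30 min, then LPS-stimulated; supernatants collected after 5 h and TNF-α determined by ELISA; expressed as percent inhibition.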
A general note: In an ELISA, binding on a coated surface is turned into a signal by an enzyme label.

In assay [1] the test system is PBMC. Nature of the assay: Antiinflammatory activity in human PBMC assessed as inhibition of LPS-induced TNFalpha production treated for 30 mins followed by 5 hrs LPS challenge by ELISA assay. It counts as functional, cell-based. In outline: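 Human PBMC pre-treated with compound (0.03–100 µM) for 30 min, then LPS-stimulated 5 h; TNF-α measured. Controls: DMSO vehicle with LPS, unstimulated cells, rolipram standard. Mean ± S.E.M. of three experiments; IC50 from concentration–response.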

Assay [2] relates to PBMC. As to the kind of experiment: Cytotoxicity against human PBMC by MTS assay. It counts as cell-based. In outline:
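Viability of human PBMC determined by MTS across the concentrations tested in the LPS-stimulated TNF-α assay.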
(In general: Formazan colour is commonly taken as a measure of viable cells.)

The next assay has as its system Mus musculus. Nature of the assay: Antiinflammatory activity in BALB/c mouse assessed as inhibition of LPS-induced TNFalpha production in plasma at 100 mg/kg, po by ELISA. It counts as functional. In outline: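 BALB/c mice dosed orally, vehicle 0.5% carboxymethylcellulose, rolipram as standard; LPS given 1 h later. Blood drawn 1.5 h after LPS; plasma TNF-α quantified by ELISA.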

As a reminder, the inhibition is the share of the control response that was lost under treatment. Take `COc1ccc(COc2cc(CCC(=O)/C=C/CCc3cccnc3)ccc2OC)cc1`: the inhibition at 10 µM in the assay with Blood stood at 19%. A word on the IC50: it is the concentration that gives 50% inhibition. Broadly, the inhibition in vivo is how much of the control response was suppressed. As for `COc1ccc(CCC(=O)/C=C/CCc2cccnc2)cc1OC`, the inhibition result in the assay with PBMC [1] was “Dose-dependent effect”. Besides, the IC50 is 2.5 µM with PBMC [1] (read-out: IC50) and 80 µM with PBMC [2]. In the assay on Blood, the inhibition at 10 µM is 56%. The inhibition in vivo at 100 mg/kg in the assay with Mus musculus was determined as 50%.

Turning to `COc1cccc(CCC(=O)/C=C/CCc2cccnc2)c1OC`, in the assay on Blood, the inhibition at 10 µM came out at 33%. On to `O=C(CC(O)CCc1cccnc1)/C(=C\CCc1cccnc1)Cc1ccc(Cl)cc1` (stereo not drawn), for which the inhibition at 10 µM in the assay with Blood came out at 32%. Consider `COc1ccc(COc2ccc(CCC(=O)CC(O)CCc3cccnc3)cc2OC)cc1` (stereo not drawn), for which, in the assay on Blood, the inhibition at 10 µM amounted to 2%. Regarding `COc1cccc(CCC(=O)CC(O)CCc2cccnc2)c1OC` (stereo not drawn), the inhibition at 10 µM in the assay with Blood turned out to be 10%.

`N#Cc1ccc(CCC(=O)CC(O)CCc2cccnc2)cc1` (stereo not drawn): the inhibition at 10 µM with Blood was 35%.

Regarding `O=C(CCc1ccc(F)cc1)CC(O)CCc1cccnc1` (stereo not drawn), in the assay with Blood, the inhibition at 10 µM came to 34%. In the case of `Cc1cccc(CCC(=O)CC(O)CCc2cccnc2)c1` (stereo not drawn), the inhibition at 10 µM in the assay with Blood came out at 11%.

For `COc1cc(CCC(=O)/C=C/CCc2cccnc2)cc(OC)c1OC`, the inhibition at 10 µM with Blood was found to be 23%. `COc1ccc(COc2cc(CCC(=O)CC(O)CCc3cccnc3)ccc2OC)cc1` (stereo not drawn): the IC50 with PBMC [1] (read-out: IC50) is 5.7 µM; in the assay on PBMC [2] it was greater than 100 µM. Moreover, the inhibition at 10 µM in the assay on Blood is 44%. Further, the inhibition in vivo at 100 mg/kg with Mus musculus was 71%. With `O=C(CCc1ccc2c(c1)OCO2)CC(O)CCc1cccnc1` (stereo not drawn), in the assay on Blood, the inhibition at 10 µM was 41%. On the same count and under the same terms, as for `Cc1cccc(CCC(=O)/C=C/CCc2cccnc2)c1`, the figure is 25%; as for `COc1ccc(CCC(=O)CC(O)CCc2cccnc2)cc1OC` (stereo not drawn), 18%; as for `COc1cc(CCC(=O)CC(O)CCc2cccnc2)cc(OC)c1OC` (stereo not drawn), 12%. Consider `COc1ccc(CCC(=O)/C=C/CCc2cccnc2)c(OC)c1`, for which the inhibition result in the assay with PBMC [1] is “Dose-dependent effect”. Moreover, the IC50 came to 2 µM with PBMC [1] (read-out: IC50) and 38 µM in the assay with PBMC [2]. For the same compound, in the assay on Blood, the inhibition at 10 µM turned out to be 56%. The inhibition in vivo at 100 mg/kg in the assay on Mus musculus turned out to be 79%. Regarding `COc1ccc(OC)c(CCC(=O)/C=C/CCc2cccnc2)c1`, in the assay with Blood, the inhibition at 10 µM was determined as 0%. The same measure, in the same setting: the figure for `CN(C)c1ccc(CCC(=O)/C=C/CCc2cccnc2)cc1` is 32%.

Take `O=C(CCc1ccc(Cl)cc1)CC(O)CCc1cccnc1` (stereo not drawn): the inhibition at 10 µM with Blood amounted to 16%. Still for that read-out and setting: the figure for `O=C(/C=C/CCc1cccnc1)CCc1ccccc1` is 0%.

Consider `O=C(/C=C/CCc1cccnc1)CCc1ccc(F)cc1`, for which, in the assay with Blood, the inhibition at 10 µM stood at 35%. Take `COc1ccc(CCC(=O)CC(O)CCc2cccnc2)c(OC)c1` (stereo not drawn): the inhibition at 10 µM in the assay with Blood is 22%. In the case of `COc1ccc(OC)c(CCC(=O)CC(O)CCc2cccnc2)c1` (stereo not drawn), the inhibition at 10 µM in the assay with Blood amounted to 0%. As for `O=C(CCc1ccccc1)CC(O)CCc1cccnc1` (stereo not drawn), in the assay with Blood, the inhibition at 10 µM came out at 3%. Same read-out and setting: as for `CN(C)c1ccc(CCC(=O)CC(O)CCc2cccnc2)cc1` (stereo not drawn), the figure is 0%. Turning to `COc1ccc(COc2ccc(CCC(=O)/C=C/CCc3cccnc3)cc2OC)cc1`, the IC50 in the assay with PBMC [1] (read-out: IC50) was 24.1 µM; in the assay with PBMC [2], greater than 100 µM. For the same compound, the inhibition at 10 µM with Blood amounted to 40%. Also, the inhibition in vivo at 100 mg/kg with Mus musculus worked out at 75%. Regarding `COc1cc(/C=C/C(=O)CC(=O)/C=C/c2ccc(O)c(OC)c2)ccc1O` [CURCUMIN], the IC50 with PBMC [1] amounted to 2.71 µM. In addition, in the assay with Mus musculus, the inhibition entry is “inactive”. For `N#Cc1ccc(CCC(=O)/C=C/CCc2cccnc2)cc1`, the inhibition at 10 µM in the assay with Blood was found to be 9%.
